These results are taken from ChEMBL document CHEMBL5500359, “Identification of a new bisindolinone arresting IGROV1 cells proliferation” (Eur J Med Chem, 2024).

In test [1] the test system is Ovarian cancer cell line. In words: Cytostatic activity against human Ovarian cancer cells incubated for 48 hrs by SRB assay. Format: functional. The procedure, abridged:
(§1)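 NCI-60 five-concentration screen: lines seeded 5×10^3–4×10^4 cells/well depending on line; compound diluted in fresh medium at scalar concentrations 0–100 or 0–1000 μM; 48 h exposure, in situ fixation, sulforhodamine B protein staining, optical density read; GI50, TGI and LC50 per NCI procedures; panel mean = mean graph midpoint.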

For test [2], the system named is Panel NCI-60 (60 carcinoma cell lines). In words: Cytostatic activity against human Panel NCI-60 (60 carcinoma cell lines) incubated for 48 hrs by SRB assay. Format: functional. The method in brief: as §1
On the technique in general: Sulforhodamine B stains cellular protein and so reports cell mass.

Test [3] has as its system Melanoma cell line. In words: […] against human Melanoma cells incubated for 48 hrs by SRB assay. Format: functional. The conditions noted are these: read-out: LC50 (the source's name). The procedure, abridged:
(§2)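 NCI DTP five-concentration screen. Cells were seeded at 5 × 10³–4 × 10⁴ cells/well, depending on the line. Compounds were diluted in fresh medium and added at scalar concentrations over 0–1000 µM or 0–100 µM. After 48 h the cells were fixed in situ, stained with sulforhodamine B, and optical density was read. GI50, TGI and LC50 were derived by NCI procedures, and the panel mean is the mean graph midpoint.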

For test [4], the system named is Breast cancer cell line. In words: Cytostatic activity against human Breast cancer cells incubated for 48 hrs by SRB assay. It counts as functional. The procedure, abridged:
as §1

Test [5] deals with Colon carcinoma cell. In words: Cytotoxicity against human Colon carcinoma cells incubated for 48 hrs by SRB assay. It counts as functional. The procedure, abridged:
as §1

In test [6] the test system is CNS carcinoma cell. In words: Cell growth inhibition of human CNS carcinoma cells incubated for 48 hrs by SRB assay. It counts as functional. The procedure, abridged:
as §1

Test [7] has as its system Breast cancer cell line. In words: Cytotoxicity against human Breast cancer cells incubated for 48 hrs by SRB assay. Format: functional. The procedure, abridged:
as §1

Test [8] relates to Colon carcinoma cell. In words: Cytostatic activity against human Colon carcinoma cells incubated for 48 hrs by SRB assay. It counts as functional. The method in brief:
as §1

For test [9], the system named is Renal cancer cell line. In words: Cytostatic activity against human Renal cancer cells incubated for 48 hrs by SRB assay. It counts as functional. The method in brief: as §1
Test [10] in a line: Cell growth inhibition of human Leukemia cancer cells incubated for 48 hrs by SRB assay. It counts as functional. The procedure, abridged: as §1
Test [11] in a line: Cytotoxicity against human Leukemia cancer cells incubated for 48 hrs by SRB assay. It counts as functional. The conditions noted are these: Leukemia cell, read-out: LC50 (the source's name). The procedure, abridged:
as §2

Test [12] relates to Renal cancer cell line. In words: Cell growth inhibition of human Renal cancer cells incubated for 48 hrs by SRB assay. It counts as functional. The method in brief: as §1
The test system of test [13] is Ovarian cancer cell line. In words: Cytotoxicity against human Ovarian cancer cells incubated for 48 hrs by SRB assay. It counts as functional. The method in brief:
as §1

For test [14], the system named is CNS carcinoma cell. In words: Cytostatic activity against human CNS carcinoma cells incubated for 48 hrs by SRB assay. Format: functional. The procedure, abridged: as §1
The subject of test [15] is Panel NCI-60 (60 carcinoma cell lines). In words: Cell growth inhibition of human Panel NCI-60 (60 carcinoma cell lines) incubated for 48 hrs by SRB assay. It counts as functional. The procedure, abridged: as §1
Test [16] deals with Breast cancer cell line. In words: Cell growth inhibition of human Breast cancer cells incubated for 48 hrs by SRB assay. It counts as functional. The conditions noted are these: read-out: LC50 (the source's name). The method in brief:
as §2

Test [17] deals with Prostatic carcinoma cell. In words: Cell growth inhibition of human Prostate carcinoma cells incubated for 48 hrs by SRB assay. Format: functional. The method in brief: as §1
Test [18] deals with Melanoma cell line. In words: Cell growth inhibition of human Melanoma cells incubated for 48 hrs by SRB assay. It counts as functional. The method in brief: as §1
Test [19] relates to NSCLC. In words: Cell growth inhibition of human NSCLC cells incubated for 48 hrs by SRB assay. It counts as functional. The procedure, abridged: as §1
Test [20] can be described thus: Cytostatic activity against human Leukemia cancer cells incubated for 48 hrs by SRB assay. It counts as functional, Leukemia cell. The method in brief: as §1

The term TGI denotes the concentration giving total growth inhibition. Broadly, the GI50 is the concentration giving 50% growth inhibition. Higher therefore signals less potent growth inhibition.

For the compound `CC(C)(C)c1cc(/C=C2/C(=O)Nc3cccc(F)c32)c(O)c(/C=C2/C(=O)Nc3cccc(F)c32)c1`, the TGI in test [1] was found to be 5.89 µM; in [4] it was 8.51 µM; in test [8], 6.46 µM. In addition, the GI in [2] is 6.46 µM; in [5], 16.98 µM; in [7] it was 33.88 µM; in test [9], 7.24 µM; in test [13], 15.49 µM; in test [14] it was 6.46 µM. The GI came to 2.75 µM in test [17], 2.29 µM in test [18], 2.14 µM in test [19] and 4.79 µM in [20]. Further, the CC50 in test [3] was 5.5 µM; in test [11], 22.9 µM; in test [16], 2.04 µM. The GI50 in test [6] was determined as 2.09 µM; in [10], 1.58 µM; in [12], 2.45 µM; in [15], 2.14 µM.

Regarding `COc1ccc2[nH]c(Cl)c(/C=C3/C(=O)N(C)c4cc5c(cc43)/C(=C\c3c(Cl)[nH]c4ccc(OC)cc34)C(=O)N5C)c2c1`, the TGI in test [1] was 4.69 µM; in [4] it was 6.31 µM; in [8] it was 4.68 µM. Also, the GI in [2] amounted to 4.9 µM; in test [5], 11.75 µM; in test [7] it was 21.88 µM; in test [9] it was 4.47 µM; in test [13], 12.59 µM; in test [14], 4.07 µM. Also, the GI was 1.95 µM in [17], 2.04 µM in test [18], 1.78 µM in [19] and 6.17 µM in test [20]. Also, the CC50 in test [3] was 4.9 µM; in test [11] it was 89.1 µM; in test [16] it was 3.16 µM. Moreover, the GI50 came to 1.74 µM in [6], 2.24 µM in test [10], 1.78 µM in [12] and 2.04 µM in test [15].

For the compound `Cc1cc2c(cc1O)/C(=C\c1cc(C(C)(C)C)cc(C=O)c1O)C(=O)N2`, the figures for the TGI in test [1], in test [4] and in [8] were 9.55 µM, 14.8 µM and 11.5 µM, respectively. Moreover, the GI in test [2] is 8.91 µM; in test [5], 38.02 µM; in [7], 77.62 µM; in [9], 11.48 µM; in test [13] it was 56.23 µM; in [14], 10 µM. Also, the GI turned out to be 0.87 µM in test [17], 1.78 µM in test [18], 3.47 µM in test [19] and 3.72 µM in test [20]. Further, the CC50 in test [3] worked out at 5.75 µM; in test [11] it was 81.3 µM; in test [16] it was 1.82 µM. For the same compound, the GI50 in [6] came out at 1.2 µM; in [10], 0.68 µM; in [12], 2.57 µM; in [15], 1.91 µM.

As for `O=C1Nc2cc(Cl)ccc2/C1=C\c1cccc(/C=C2/C(=O)Nc3cc(Cl)ccc32)c1`, the TGI was 8.91 µM in test [1], 6.92 µM in [4] and 4.68 µM in [8]. In addition, the GI in [2] was found to be 7.59 µM; in [5] it was 11.22 µM; in test [7], 37.15 µM; in [9], 8.51 µM; in [13], 44.67 µM; in [14], 5.89 µM. The GI in test [17] was determined as 2.14 µM; in test [18] it was 2.19 µM; in test [19] it was 3.39 µM; in [20] it was 11.22 µM. For the same compound, the CC50 in test [3] was 5.25 µM; in test [11] it was 100 µM; in test [16], 2.45 µM. Moreover, the 50% growth inhibitory concentration (GI50) in test [6] was found to be 2.29 µM; in test [10], 2.4 µM; in [12], 3.09 µM; in test [15], 2.57 µM.

For the compound `O=C1Nc2cccc(F)c2/C1=C\c1cccc(/C=C2/C(=O)Nc3cccc(F)c32)c1`, the concentration for total growth inhibition (TGI) in test [1] turned out to be 7.59 µM; in test [4] it was 6.17 µM; in test [8] it was 3.31 µM. The GI in test [2] came out at 5.13 µM; in test [5], 6.76 µM; in [7] it was 16.98 µM; in [9] it was 4.17 µM; in [13], 33.88 µM; in test [14], 4.27 µM. The GI in [17] turned out to be 2.14 µM; in [18] it was 1.7 µM; in test [19], 2.4 µM; in [20], 6.92 µM. The CC50 in test [3] is 3.72 µM; in test [11] it was 100 µM; in [16], 2 µM. The GI50 in [6] is 1.82 µM; in test [10] it was 1.23 µM; in [12], 1.86 µM; in test [15], 1.91 µM.

With `CC(C)(C)c1cc(/C=C2/C(=O)Nc3ccc(F)cc32)c(O)c(/C=C2/C(=O)Nc3ccc(F)cc32)c1`, the TGI was determined as 15.8 µM in test [1], 19.5 µM in [4] and 14.8 µM in test [8]. Besides, the GI was 13.8 µM in test [2]; 42.66 µM in [5]; 46.77 µM in test [7]; 14.13 µM in test [9]; 47.86 µM in test [13]; 12.02 µM in [14]. Moreover, the GI turned out to be 3.89 µM in test [17], 3.02 µM in [18], 4.17 µM in test [19] and 12.02 µM in [20]. Further, the CC50 is 9.77 µM in test [3], 60.3 µM in [11] and 3.8 µM in test [16]. Also, the GI50 turned out to be 2.95 µM in test [6], 3.09 µM in [10], 4.68 µM in test [12] and 3.8 µM in [15].
